Source: PubChem BioAssay
Shown are actives, neighbours in structure and some others; about 4.6% of the full set was active somewhere.
Mdm2 ligase inh: MDM2-luciferase reporter signal enhancers, primary screen, MDM2 E3 ligase inhibitor project, cell-based, luminescence, 1536-well | cell-based MDM2 ubiquitination luciferase reporter, 2 h; 0 = plate control, 100 = twice control, blank-subtracted | signal enhancement, % at 5 µM | 0.11% of 210,000 active | AID 1230, 2008;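 active = signal enhancement of 30% or more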;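 also: luminescence tracks abundance of the self-degrading MDM2-luciferase fusion protein; higher signal means inhibition of MDM2 E3 ligase activity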
Target sequence (Q00987 whole entry, looked up, the tested form may be a part): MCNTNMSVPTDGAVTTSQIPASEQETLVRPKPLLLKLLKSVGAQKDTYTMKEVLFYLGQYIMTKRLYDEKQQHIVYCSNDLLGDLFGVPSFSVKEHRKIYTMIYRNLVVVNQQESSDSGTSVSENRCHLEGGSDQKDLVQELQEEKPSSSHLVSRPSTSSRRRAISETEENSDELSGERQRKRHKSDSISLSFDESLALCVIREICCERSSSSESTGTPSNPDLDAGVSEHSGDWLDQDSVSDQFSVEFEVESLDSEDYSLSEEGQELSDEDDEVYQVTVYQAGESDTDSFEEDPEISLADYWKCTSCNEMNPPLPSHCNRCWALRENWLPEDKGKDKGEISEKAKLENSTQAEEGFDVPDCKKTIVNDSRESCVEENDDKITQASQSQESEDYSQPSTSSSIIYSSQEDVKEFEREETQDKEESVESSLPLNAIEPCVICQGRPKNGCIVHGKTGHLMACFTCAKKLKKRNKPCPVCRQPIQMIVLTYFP
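Buffer or medium: Cells held in DMEM | Assay system: Stable mammalian line carrying autodegrading MDM2–luciferase fusion reporter | Quantity: 2000 cells/well | Times: 4 h settle plus 2 h compound, 37 °C | Doses: One concentration, 5 µM, with 0.2% DMSO | Technique: Luminescence with SteadyLite reagent, 15 min at room temperature | Benchmarks: Plate controls and plate blanks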
p97 ATPase inh: inhibitors of human p97 ATPase, primary screen, biochemical. 0.42% of 220,000 active. inhibition, % at 8 µM. recombinant p97 ATPase, Kinase-Glo ATP luminescence, 3 h; in the data active = inhibition above about 15%;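 also: 0% = DMSO vehicle and 100% = wells lacking enzyme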
NF-kB expr up: activators of NF-kB expression in neurons, primary screen, cell-based, HTS; human neuronal cells, NF-kB reporter expression; stronger effect = higher value; fold change at 12.5 µM; 1.6% of 190,000 active; AID 1239, 2008; in the data active = fold change above about 3.3
STAT1 act: STAT1 signaling activators, primary screen, cell-based, HTS, luciferase reporter; NIH 3T3 STAT1-luciferase reporter, IFN-gamma, luminescence; 100% = IFN-gamma alone, no compound; activation (% of control), % at 5.5 µM; 2.6% of 200,000 active; AID 932, 2007;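 active = activation above the screen-wide mean activation plus 3 SD, cut at about 130% in these data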;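 also: raw ratio to IFN-gamma control signal so 100% means no change and 0% no light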
Wee1 degr inh: Wee1 degradation inhibitors, primary screen, cell-based, HeLa, Wee1K328M-luciferase, luminescence. HeLa Luc-Wee1K328M stability; 100% = proteasome inhibitor MG132 effect. 1.2% of 220,000 active. reporter increase, % at 5 µM. AID 1321, 2008;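 active = activation above the mean of all tested compounds plus 3 SD, set per screening run, cut at about 8.8% in these data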;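 also: cells exposed to compound for 20 h before luminescence read; 0% = DMSO alone and 100% = MG132 at 30 µM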
APP 5'UTR act: activators of APP 5'UTR luciferase reporter, primary screen, SH-SY5Y cells. SH-SY5Y APP 5'UTR luciferase reporter, luminescence; zero percent = DMSO vehicle wells. activation, % at 2 µM. 1% of 190,000 active. AID 1276, 2008;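 active = activation above a set limit, based on mean plus 3 SD of controls, cut at about 140% in these data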
Active calls of the source: *; x = not tested or not shown.

SMILES	Mdm2 ligase inh	p97 ATPase inh	NF-kB expr up	STAT1 act	Wee1 degr inh	APP 5'UTR act
O=[N+]([O-])c1ccccc1/C=C/C=N/n1c(-c2ccccc2F)n[nH]c1=S	1	-3	x	x	-1	x
O=C(N/N=C\c1ccc2c(c1)OCO2)c1ccco1	-15	-14	2.4	147*	3	97
Oc1ccc(Cl)cc1CNc1ccc(Br)cn1	25	0	4.9*	103	1	59
COc1ccc(-n2ncc(Cl)c(Cl)c2=O)cc1	-8	3	1.1	106	4	-92
NC(=O)C1(N2CCCCC2)CCN(c2ccc3nnc(-c4ccccc4)n3n2)CC1	-15	2	0.78	104	-1	-3
Fc1cccc(NC(=S)NCc2ccccc2Cl)c1	1	1	x	x	-1	x
O=C(Oc1ccc(=O)n(-c2ccccc2)n1)c1ccc(Cl)cc1	0	4	1.2	90	2	3
C/C(=N\Nc1ccc(S(=O)(=O)Nc2ccccc2)cc1[N+](=O)[O-])c1ccc(N2CCOCC2)cc1	-10	-4	0.92	105	0	-7
O=[N+]([O-])c1ccccc1N/N=C\c1ccccc1Cl	-34	-9	3.7*	127	0	x
O=C(c1cc(COc2ccc(F)cc2F)on1)N1CCSCC1	-1	3	2.6	138*	4	64
Cc1ccc(S(=O)(=O)NNC(=O)c2csnn2)cc1	-12	5	1.1	93	0	-8
NC(=O)C(CC(=O)O)NC(=O)[C@@H]1CCOc2c(I)cc([N+](=O)[O-])cc2C(=O)N[C@@H](CCC(=O)O)C(=O)N[C@@H](CO)C(=O)N1 (stereo partly drawn)	x	3	1.3	94	8.8*	-3
CCn1c2ccccc2c2cc(NC(=O)C(=O)N3CCOCC3)ccc21	-2	7	1.7	120	0	67
COc1cccc(C(=O)Nc2ccccc2OC(F)(F)F)c1	-8	-7	1.4	77	-1	-2
N=C(N)N=Nc1c(O)[nH]c2ccc(Br)cc12	-30	1	1.1	115	1	11
COc1ccc(N=C2S/C(=C\c3cc(C)n(C)c3C)C(=O)N2CC(C)C)cc1	-14	-1	0.89	97	-2	7
O=C(Nc1ccc2oc(-c3ccccc3)nc2c1)c1ccccc1F	14	-2	2.8	146*	6	102
CC(=O)OC1CCC(OC(C)=O)c2c1n([O-])c(C)c(C)[n+]2=O (stereo not drawn)	-40	6	1.1	105	11*	-3
O=C(CCSc1ccccc1)Nc1nnc(-c2ccccc2)o1	-38	9	1	102	1	6
CC(C)(C)OC(=O)[C@H]1[C@H](c2ccc([N+](=O)[O-])cc2)C2(C(=O)c3ccccc3C2=O)C2c3ccccc3C=NN21 (stereo partly drawn)	5	6	0.55	112	2	-26
COc1cccc(NC(=O)COC(=O)c2ccccc2C(=O)N2CCN(c3ccccc3)CC2)c1	5	0	0.99	98	1	-4
Cc1ccc2c(CSc3nnc(C4CC4)n3N)cc(=O)oc2c1	-2	3	1.1	98	-4	-3
CC(C)COc1ccc(-c2nnc(-c3ccncc3)o2)cc1	-23	-2	2.8	136*	4	34
COc1ccccc1-c1cc2nc(C)cc(C)n2n1	-13	-6	x	x	1	x
CCSCc1nnc(SCC(=O)Nc2nc(C)cs2)n1C	-13	3	0.88	105	1	-8
SMILES	Mdm2 ligase inh	p97 ATPase inh	NF-kB expr up	STAT1 act	Wee1 degr inh	APP 5'UTR act
CC(C)(C)C1CCc2c(C(=O)N/N=C/c3cccs3)csc2C1 (stereo not drawn)	-17	2	2.4	129*	5	17
CN1CCN(c2nc(-c3cc4ccccc4o3)cs2)CC1	7	3	2.8	129*	3	109
O=C(Nc1nonc1-c1ccc(Cl)cc1)c1ccccc1	-3	4	1.3	99	5	0
Cc1ccc(/C=C(\C#N)C(=O)NCC2CCCO2)o1 (stereo not drawn)	3	4	1.2	105	-4	22
O=C1CC(/C=C/c2ccccc2)=Nc2ccccc2N1	1	1	4*	142*	1	128
Cc1ccc(NC(=O)C(=O)NCC2CCCO2)cc1 (stereo not drawn)	-27	-2	2.1	137*	2	42
O=c1c(-c2cnn(-c3ccccc3)c2)coc2cc(O)ccc12	-6	6	3.7*	132*	6	140*
CC(=O)Nc1ccccc1NC(=O)C/C(C)=N/NC(=O)c1ccncc1	-1	1	1.3	101	9.3*	8
CC1(C)CC2CC(C)(CN2C(=O)c2ccc([N+](=O)[O-])cc2[N+](=O)[O-])C1 (stereo not drawn)	-10	-2	0.9	95	5	-3
COc1cc(C(=O)Nc2nc3ccccc3[nH]2)cc(OC)c1OC	5	1	0.81	98	-1	-13
CCOC(=O)c1[nH]c2ccccc2c1NC(=S)Nc1cccc(C)c1	x	10	1.1	98	9.3*	12
O=C(Cn1nc(Cc2cccnc2)c2ccccc2c1=O)Nc1ccccc1F	-13	0	x	x	7	x
COc1cccc(C(=O)Nc2nc(-c3ccncc3)cs2)c1	-4	-1	1.1	83	3	-3
COc1ccc(CNC(=O)c2ccc3nccnc3c2)cc1	-1	3	2	102	6	2
Clc1nc2ccccc2cc1-c1nnn(-c2ccccc2)n1	x	8	5*	133*	0	112
O=C(N/N=C/c1cccc(F)c1)NC1CCCCC1	-9	-1	1.4	120	4	13
Cc1cccc(NC(=O)c2ccc(OC3CSC3)cc2)c1	-53	1	3.8*	125	-3	158*
N/C(=N\OC(=O)CC1CCCCC1)c1ccccn1	-53	1	4.8*	128	-2	53
CC(C(O)C12CC3CC(CC(C3)C1)C2)N1CCCCC1 (stereo not drawn)	-4	0	1	105	4	12
COCC(C)N=C1NN=C(c2ccc(NC(C)=O)cc2)CS1 (stereo not drawn)	5	1	1.3	100	2	30
O=C(Nc1ccc(Cl)c(Cl)c1)N1CC=CCC1	1	0	3.5*	127	1	56
CN(C)c1ccc(NC(=O)/C=C/c2ccccc2Cl)cc1	x	2	1.9	149*	6	111
Cc1ccc2nc(SCc3nnc(-c4ccccc4Br)o3)[nH]c2c1	-10	1	3	101	-2	16
O=C(O)c1ccccc1Nc1cccc(C(F)(F)F)c1	x	15*	1	103	0	-4
